PLC-beta3 inh – blocks human PLC-beta3 enzyme activity; Purified PLC-beta3, fluorogenic substrate, fluorescence; AID 720704; Q01970; 370,000 tested, 0.18% active; inhibition, % at 12.2 µM; in the data active = inhibition above about 11%;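 note: 0% = median of compound wells on plate and 100% = full blocker control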
ADAM10 inh – ADAM10 inhibition, QFRET primary screen; O14672; recombinant ADAM10, EDANS/DABCYL FRET peptide cleavage, 3 h; inhibition, % at 7 µM; 370,000 tested, 0.62% active; AID 720582;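 active = inhibition above a per-campaign cutoff equal to the mean of compounds falling between control-based bounds plus 3 SD, cut at about 20% in these data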;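 note: 0% = DMSO wells while the 100% control is not disclosed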
ADAM17 inh – inhibits human ADAM17. P78536. recombinant ADAM17, EDANS/DABCYL FRET peptide cleavage. inhibition, % at 6.95 µM. 370,000 tested, 0.83% active;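 active = inhibition above the mean of compounds lying between control limits plus 3 SD, set per campaign, cut at about 8.5% in these data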;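 note: 0% = DMSO-only wells as the low control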
PLC-gamma1 inh – inhibitors of human phospholipase C gamma1; P19174; 370,000 tested, 0.84% active; inhibition, % at 12.2 µM; purified PLC-gamma1, fluorogenic substrate, fluorescence; in the data active = inhibition above about 9.5%
Tb MetRS inh – blocks T. brucei methionyl-tRNA synthetase activity; 360,000 tested, 0.4% active; inhibition, % at 11.9 µM; purified T. brucei MetRS, ATP depletion, Kinase-Glo luminescence;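 active = inhibition above a per-plate cutoff of the control wells' mean inhibition plus 3 SD, cut at about 5.5% in these data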;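 note: 0% = DMSO wells median and 100% = median of wells with control inhibitor compound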
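technique = Kinase-Glo luminescence, ATP depletion format | system = purified MetRS (methionyl-tRNA synthetase) enzyme from Trypanosoma brucei | timing = 15 min preincubation, 2 h reaction, all 25 °C | evaluation = percent inhibition versus plate control medians | dosing = single dose, 11.9 µM final nominal, 0.9% final DMSO | also added = substrates ATP, L-methionine and bulk Escherichia coli tRNA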
TbMetRS confirm – Trypanosoma brucei MetRS inhibition confirmed; T. brucei MetRS enzyme, luminescence (ATP depletion); inhibition, % at 11.9 µM; 1,400 tested, 93% active; shares compounds with Tb MetRS inh; in the data active = inhibition above about 7%
Jurkat cytotox – counter-screen for T. brucei MetRS inhibitors: Jurkat cell cytotoxicity; inhibition, % at 8.3 µM; 1,400 tested, 12% active; shares compounds with Tb MetRS inh; AID 624413; Jurkat cells viability, ATP luminescence; in the data active = inhibition above about 15%;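 note: 0% = vehicle and 100% = reference inhibitor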
Tb MetRS inh FP – inhibits T. brucei methionyl tRNA synthetase in orthogonal FP test | shares compounds with Tb MetRS inh | purified T. brucei MetRS, fluorescence polarization | inhibition, % at 11.9 µM | 1,400 tested, 44% active; in the data active = inhibition above about 17%;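 note: 0% = vehicle wells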
The depositor's hits bear a star; . = no result shown. Most compounds without a hit are left out; they make up all but 2.3% or so of the library.

SMILES	PLC-beta3 inh	ADAM10 inh	ADAM17 inh	PLC-gamma1 inh	Tb MetRS inh	TbMetRS confirm	Jurkat cytotox	Tb MetRS inh FP
COc1ccc2[nH]c3nc(SCC(=O)Nc4cccc(NC(C)=O)c4)nnc3c2c1	-2	-6	-2	1	4	.	.	.
COc1cccc(/C=N/Nc2nc3ccccc3[nH]2)c1O	-48	-4	-5	-29	8.8*	10*	96*	7
Cc1cccc(OCCSCc2nc3ccccc3[nH]2)c1	-4	3	-3	-3	8.7*	20*	-2	6
CCNC(=O)N1CCC(c2nc3ccccc3s2)CC1	-7	-11	0	2	-1	.	.	.
Cc1ccc(C(=O)NNC(=O)c2ccc(-n3cncn3)c([N+](=O)[O-])c2)cc1	-5	-12	-12	6	11*	41*	-6	20*
COC(=O)C1=C(N)Oc2cc(C)n(Cc3cccnc3)c(=O)c2C1c1cc(OC)ccc1OC (configuration not stated)	0	0	-4	-3	40*	6.1*	2	4
COc1ccc(C(=O)NC(=S)Nc2ccc(N3CCCC3)cc2)cc1	-1	-8	-1	0	0	.	.	.
Cc1cccc(Nc2nc(N)c([N+](=O)[O-])c(N3CCN(C)CC3)n2)c1	0	-7	-2	3	-1	.	.	.
Cc1ccc(Nc2nnc(SCC(=O)Nc3ccc(S(=O)(=O)N4CCOCC4)cc3)s2)cc1	-1	5	-2	-1	8.5*	15*	5	14
O=C(CCc1ccccc1)N[C@H]1[C@H](OCc2ccccc2)CCC[C@@]12C(=O)N(Cc1ccccc1)c1ccc(-c3ccccn3)cc12	0	0	1	3	.	.	.	.
CCN1C(=O)C(CC(=O)Nc2ccc(OC)cc2)N(CCc2ccc(F)cc2)C1=S (configuration not stated)	-2	13	4	-1	39*	46*	9	33*
Oc1oc(-c2ccc(Br)cc2)nc1C=Nc1ccc(Br)cn1	1	-4	-2	-1	8.7*	65*	-4	32*
O=C(CSc1nnc(Nc2ccccc2)s1)Nc1ccc(S(=O)(=O)N2CCOCC2)cc1	-5	4	-2	0	13*	29*	12	19*
O=c1[nH]c(C2CCN(S(=O)(=O)c3ccc(S(=O)(=O)NC4CC4)cc3)CC2)nc2c1nnn2Cc1ccc(F)cc1	-10	11	1	0	1	.	.	.
O=C(CNc1cc(S(=O)(=O)N2CCOCC2)ccc1NCC1CCCO1)Nc1cccc(F)c1 (configuration not stated)	-19	-6	-2	-11	14*	9.1*	-2	5
CC(=O)Nc1ccc(-c2ccnc3c2CC(C(=O)NCc2ccco2)O3)cc1 (configuration not stated)	2	-5	1	6	0	.	.	.
Cc1ccc2ccccc2c1NC(=O)CNCc1ccccc1	1	-9	-4	2	0	.	.	.
Cc1ccc2c(c1)N(C(=O)CCC(=O)NCc1cccnc1)CC(C)O2 (configuration not stated)	2	-9	-2	-2	1	.	.	.
O=C1CCN(Cl)C(=O)N1Cl	5	-7	-3	8	-1	.	.	.
COc1ccc(COC(=O)CCNC(=O)c2ccc(Cl)cc2)cc1	1	2	1	0	7.0*	28*	-4	14
CCN(CC)c1ccc(-n2c(O)c(C=C3N=c4ccccc4=N3)sc2=S)cc1	-1	1	2	2	0	.	.	.
O=C(NCc1cc(Cl)cc(Cl)c1)c1csc(COCCO)n1	-1	7	2	7	43*	66*	6	44*
C[C@H](O)[C@@H]1CN2CCc3c([nH]c4ccccc34)[C@@H]2C[C@@H]1N(C)Cc1cc(Cl)cc(Cl)c1	-91	-46	-11	-80	34*	71*	0	37*
Clc1ccc(OCc2nnc(SCc3nc4ccccc4[nH]3)n2Cc2ccco2)cc1	-11	4	0	-3	11*	84*	21*	66*
OC(c1cc(F)cc(Cl)c1)c1ncc(-c2ccccc2C(F)(F)F)[nH]1 (configuration not stated)	3	5	5	3	26*	48*	81*	23*
